The record followed here is ChEMBL document CHEMBL4330057, “Second generation of diazachrysenes: Protection of Ebola virus infected mice and mechanism of action” (Eur J Med Chem, 2019).

Data set [1] is described as follows: Toxicity in 6 hrs post fertilized zebrafish embryo assessed as teratogenic effect by measuring yolk absorption up to 50 uM up to 120 hrs post fertilization by inverted microscopic method. Set-up: species or system Danio rerio. The settings on record: in vivo.
Data set [2] is described as follows: Toxicity in 6 hrs post fertilized zebrafish embryo assessed as teratogenic effect by measuring effect on heart beat frequency up to 50 uM up to 120 hrs post fertilization by inverted microscopic method. The note with it: in vivo. Set-up: species or system Danio rerio.
Data set [3] concerns Ebolavirus. The data set is described as follows: Antiviral activity against Ebolavirus H. sapiens-wt/1995/Kikwit-9510621 infected in African green monkey Vero cells assessed as inhibition of viral infection pretreated for 2 hrs followed by viral infection and measured after 48 hrs by EboV GP immunostaining based high content imaging analysis. The data set is classed as functional, organism-based. The settings on record: Orthoebolavirus, H. sapiens-wt/1995/Kikwit-9510621, Vero.

The nature of data set [4]: Toxicity in 6 hrs post fertilized zebrafish embryo assessed as teratogenic effect by measuring growth retardation up to 50 uM up to 120 hrs post fertilization by inverted microscopic method. The settings on record: in vivo. Set-up: species or system Danio rerio.
Data set [5] concerns HeLa. Kind of data set: Induction of lysosomotropism in human HeLa cells infected with Ebolavirus assessed as increase in fluorescence intensity of acid compartments at 10 uM for 1 hr by Lysosensor DND189 staining based assay. The format is functional, cell-based. The method in brief:
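HeLa cells were pretreated 1 h with compound (Bafilomycin A1 at 0.01 μM as acidification control), then stained with LysoSensor DND 189 for 10 min and washed. Live imaging at Ex/Em 443/505 nm. Fluorescence intensity per area was quantified by image analysis. Eight wells per point, about 3000 cells/well, mean ± SD, three independent experiments.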

Data set [6] can be described thus: Toxicity in 6 hrs post fertilized zebrafish embryo assessed as tail detachment up to 50 uM up to 120 hrs post fertilization by inverted microscopic method. The note with it: in vivo. Set-up: species or system Danio rerio.
Another data set relates to Zaire ebolavirus. Kind of data set: Antiviral activity against VSV pseudotyped Ebolavirus Mayinga expressing GFP infected in human HeLa cells assessed as inhibition of viral infection at 10 uM pre-incubated for 2 hrs followed by viral infection and measured after 8 hrs by cell mask deep red staining based assay. The note with it: 1976. The data set is classed as functional, organism-based. The method in brief: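 HeLa cells pretreated 2 h with compound, then infected with rVSV-EBOV-GP-GFP (8 h) or VSV-GFP (6 h), and stained with Cell Mask Deep Red. Relative inhibition = 1 minus (% GFP-expressing cells normalised to mock). Mean ± SD of three replicates, representative of three independent experiments.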

Data set [7] in a line: Toxicity in 6 hrs post fertilized zebrafish embryo assessed as teratogenic effect by measuring malformation of head up to 50 uM up to 120 hrs post fertilization by inverted microscopic method. The format is tissue-based, Danio rerio. The settings on record: in vivo.
Data set [8] is described as follows: Myelotoxicity in 6 hrs post fertilized transgenic mpx:GFP zebrafish embryo assessed as reduction in neutrophil occurrence at >= 80 uM measured at 72 hrs hrs post fertilization by fluorescence assay. Set-up: species or system Danio rerio.
Data set [9] in a line: Toxicity in 6 hrs post fertilized zebrafish embryo assessed as teratogenic effect by measuring effect on blood circulation up to 50 uM up to 120 hrs post fertilization by inverted microscopic method. Set-up: species or system Danio rerio. The note with it: in vivo.
A short description of data set [10]: Hepatotoxicity in 72 hrs post fertilized transgenic l-fabp:EGFP zebrafish embryo assessed as change in liver fluorescence up to 80 uM up to 120 hrs post fertilization by fluorescence assay. The data set is classed as toxicity, Danio rerio. The note with it: in vivo. The method in brief: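 Transgenic Tg(l-fabp:EGFP) zebrafish with fluorescent liver, exposed to compound added at 72 hpf. Liver imaged in vivo at 120 hpf. Read-outs were liver fluorescence and liver area index (liver area divided by lateral body area).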

The nature of data set [11]: Toxicity in 6 hrs post fertilized zebrafish embryo assessed as teratogenic effect by measuring malformation of sacculi/otoliths up to 50 uM up to 120 hrs post fertilization by inverted microscopic method. Set-up: species or system Danio rerio. The note with it: in vivo.
Data set [12] concerns HeLa. Kind of data set: Induction of lysosomotropism in human HeLa cells infected with Ebolavirus assessed as increase in lysosome concentration in juxtanuclear region at 10 uM for 2 hrs by acridine orange staining based assay. The format is functional, cell-based. In short, it runs like this:
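HeLa cells were pretreated with compound for 2 h, then given acridine orange for 30 min and washed. Red AO fluorescence in acidic compartments was imaged, and total intensity and average area were scored by high-content imaging. Eight wells per point, about 3000 cells/well, mean ± SD, representative of three independent experiments.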

Data set [13] can be described thus: Toxicity in 6 hrs post fertilized zebrafish embryo assessed as teratogenic effect by measuring malformation of eyes up to 50 uM up to 120 hrs post fertilization by inverted microscopic method. The settings on record: in vivo. Set-up: species or system Danio rerio.
Data set [14] in a line: Toxicity in 6 hrs post fertilized zebrafish embryo assessed as teratogenic effect by measuring malformation of notochord up to 50 uM up to 120 hrs post fertilization by inverted microscopic method. The data set is classed as tissue-based, Danio rerio. The settings on record: in vivo.
Data set [15] concerns HeLa. The data set is described as follows: Inhibition of lysosome fusion with autophagosome in human HeLa cells harboring GFP-LC3 assessed as increase in GFP-LC3-2 clustering at <50 uM after 6 hrs by Western blot analysis. The data set is classed as functional, subcellular. The method in brief: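 HeLa cells were exposed to compound for 6 h, then lysed and analysed by Western blot.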

Data set [16] is described as follows: Toxicity in 6 hrs post fertilized zebrafish embryo assessed as teratogenic effect by measuring liver morphology and color up to 50 uM up to 120 hrs post fertilization by inverted microscopic method. The format is tissue-based, Danio rerio. The note with it: in vivo.
Data set [17] is described as follows: Toxicity in 6 hrs post fertilized zebrafish embryo assessed as teratogenic effect by measuring pericardial edema up to 50 uM up to 120 hrs post fertilization by inverted microscopic method. Set-up: species or system Danio rerio. The note with it: in vivo.
The nature of data set [18]: Toxicity in 6 hrs post fertilized zebrafish embryo assessed as teratogenic effect by measuring scoliosis up to 50 uM up to 120 hrs post fertilization by inverted microscopic method. Set-up: species or system Danio rerio. The note with it: in vivo.
Data set [19] is described as follows: Toxicity in 6 hrs post fertilized zebrafish embryo assessed as teratogenic effect by measuring malformation of tail up to 50 uM up to 120 hrs post fertilization by inverted microscopic method. The data set is classed as tissue-based, Danio rerio. The settings on record: in vivo.
A short description of data set [20]: Toxicity in 6 hrs post fertilized zebrafish embryo assessed as teratogenic effect by measuring yolk edema up to 50 uM up to 120 hrs post fertilization by inverted microscopic method. Set-up: species or system Danio rerio. The note with it: in vivo.
Data set [21] addresses Cathepsin B (Homo sapiens) (UniProt P07858). The data set is described as follows: Inhibition of cathepsin B activity in human HeLa cells at 10 uM after 12 hrs by magic red substrate based fluorescence assay. The format is cell-based. The method in brief:
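HeLa cells were exposed to compound for 12 h, then given the Magic Red cathepsin B peptide reporter, washed, and imaged at Ex/Em 590/630. Total intensity and average area of red fluorescence were scored by high-content analysis. Eight wells per point, about 3000 cells/well, mean ± SD, three independent experiments.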

Data set [22] can be described thus: Hepatotoxicity in 6 hrs post fertilized transgenic l-fabp:EGFP zebrafish embryo assessed as change in liver area index up to 30 uM up to 120 hrs post fertilization by fluorescence assay. The format is toxicity, Danio rerio. The settings on record: in vivo. In short, it runs like this:
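Tg(l-fabp:EGFP) zebrafish embryos exposed from 6 hpf. At 120 hpf, liver area index (liver area/lateral body area) and liver fluorescence assessed by in vivo imaging.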

Data set [23] concerns Ebolavirus. The data set is described as follows: Antiviral activity against Ebolavirus infected in mouse assessed as protection against viral infection at 20 mg/kg/day relative to control. The data set is classed as functional.
In data set [24] the test system is Ebolavirus. Kind of data set: Antiviral activity against Ebolavirus infected in mouse assessed as protection against viral infection at 24 mg/kg/day relative to control. The format is functional.

SMILES strings stand for the structures. The source made the active and inactive calls. The rule behind the calls is not given here.

In general, EC50 refers to the concentration giving half of the maximal effect. In the case of `CCN(CC)CCCC(C)Nc1ccnc2cc(Cl)ccc12` (stereo not given) [CHLOROQUINE], the Activity result in data set [1] is “Non-Toxic”; in [2], “Non-Toxic”; in data set [4], “Non-Toxic”; in data set [6], “Non-Toxic”; in [7], “Non-Toxic”; in data set [8], “Toxic”. The Activity result is reported as “Non-Toxic” in data set [9]; “Toxic” in data set [10]; “Non-Toxic” in data set [11]; “Non-Toxic” in [13]; “Non-Toxic” in [14]; “Non-Toxic” in [16]. Also, the Activity result in data set [17] was “Non-Toxic”; in data set [18], “Non-Toxic”; in data set [19] it was “Non-Toxic”; in [20] it was “Non-Toxic”; in data set [22], “Toxic”. The EC50 in the data set with Ebolavirus [3] amounted to 16 µM. For the same molecule, in the data set on HeLa [5], the result was inactive. Further, the outcome in the data set on Zaire ebolavirus and in the data set with HeLa [12] was Active. The inhibition result (with HeLa [15]; in [21]) was “inactive” throughout.
Consider `CN[C@H]1CC[C@@H](c2ccc(Cl)c(Cl)c2)c2ccccc21` [SERTRALINE], for which, in the data set with Ebolavirus [23], the Activity is listed as 70%.
Regarding `CC(C)COCC(CN(Cc1ccccc1)c1ccccc1)N1CCCC1` (stereo not given) [BEPRIDIL], the Activity in the data set with Ebolavirus [24] came to 100%.
